Laboratory results taken from ChEMBL document CHEMBL1275449, “Potent in vitro antifungal activities of naturally occurring acetylenic acids” (Antimicrob Agents Chemother, 2008).
Converted amounts (≈) assume the structure as drawn. The source made the active and inactive calls. No cut-off for these calls is given here.

Experiments:
[1] = system: Candida tropicalis; assay: Antifungal activity against Candida tropicalis ATCC 750 after 48 hrs by CLSI method; format: functional, organism-based; settings: ATCC 750, 48 h
Procedure, shortened: (§1)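 Yeast suspensions made from 3-5 colonies off 24-72 h SD agar plates in saline. They were diluted by OD630 standard curve in RPMI 1640 (0.2% dextrose, 0.03% glutamine, 0.165 M MOPS, pH 7.0) to 1.5 × 10³ CFU/ml. Twofold dilutions (11 concentrations, 20% DMSO-saline) run in duplicate. OD530 read before and after 35°C, 48 h. Line values are top test concentrations; no-growth endpoints give MIC/MFC.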

[2] = system: Candida parapsilosis; assay: Antifungal activity against Candida parapsilosis ATCC 22019 after 48 hrs by CLSI method; format: functional, organism-based; settings: Lodderomyces parapsilosis, ATCC 22019, 48 h; procedure, shortened: as §1
[3] = system: Trichophyton mentagrophytes; assay: Antifungal activity against Trichophyton mentagrophytes ATCC 9533 by CLSI method; format: functional, organism-based
Procedure, shortened: (§2)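 Growth scraped from 1- to 6-week-old potato dextrose slants and filtered through Miracloth. Diluted in 5% Alamar blue-RPMI 1640 (MOPS pH 7.0) to 2.7 × 10⁴ CFU/ml. Eleven twofold dilutions in duplicate. Fluorescence at 544 nm excitation/590 nm emission read before and after 35°C, 5 days. IC50 fitted from percent growth. MIC taken as no detectable growth; MFC from clear or blue wells plated on PD agar.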

[4] = system: Candida albicans; assay: Antifungal activity against Candida albicans ATCC 14053 after 48 hrs by CLSI method; format: functional, organism-based; settings: ATCC 14053, 48 h
Procedure, shortened: (§3)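 CLSI broth microdilution. Colonies from 24–72 h SD agar suspended in saline and sized by OD630 standard curve. Inoculum 1.5 × 10³ CFU/ml (final) in RPMI 1640 (0.2% dextrose, 0.03% glutamine, 0.165 M MOPS, pH 7.0). Twofold dilutions (11 levels) from 20% DMSO-saline, in duplicate. 35°C for 48 h, OD530 read before and after. IC50 fitted from % growth. MIC: no detectable growth. MFC: subculture onto SD agar.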

[5] = system: Aspergillus fumigatus; assay: Antifungal activity against Aspergillus fumigatus ATCC 204305 at 68.3 uM after 48 hrs by CLSI method; format: functional, organism-based
[6] = system: Aspergillus niger; assay: Antifungal activity against Aspergillus niger ATCC 16404 at 68.3 uM after 48 hrs by CLSI method; format: functional, organism-based
[7] = system: Pichia kudriavzevii; assay: Antifungal activity against Candida krusei ATCC 6258 after 48 hrs by CLSI method; format: functional, organism-based; settings: ATCC 6258, 48 h
Procedure, shortened: (§4)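 Candida inocula came from 24–72-h SD agar colonies suspended in saline. They were diluted by OD630 standard curve into RPMI 1640 (0.2% dextrose, 0.03% glutamine, 0.165 M MOPS, pH 7.0) to 1.5 × 10³ CFU/ml. Compounds were run as 11 twofold dilutions in 20% DMSO-saline, in duplicate, at 35°C for 48 h, with OD530 read before and after. Percent growth at the top concentration, IC50, MIC, and MFC (SD agar plating) were derived.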

[8] = system: Pichia kudriavzevii; assay: Antifungal activity against Candida krusei ATCC 6258 at 68.3 uM after 48 hrs by CLSI method; format: functional, organism-based; procedure, shortened: as §1
[9] = system: Candida albicans; assay: Antifungal activity against Candida albicans ATCC 14053 at 68.3 uM after 48 hrs by CLSI method; format: functional, organism-based
[10] = system: Candida albicans; assay: Antifungal activity against Candida albicans ATCC 200955 at 68.3 uM after 48 hrs by CLSI method; format: functional, organism-based; procedure, shortened: as §4
[11] = system: Aspergillus fumigatus; assay: Antifungal activity against Aspergillus fumigatus ATCC 90906 after 48 h by CLSI method; settings: ATCC 90906, 48 h
[12] = system: Candida albicans; assay: Antifungal activity against Fluconazole resistant Candida albicans clinical isolate 17 after 48 hrs by CLSI method; format: functional, organism-based; procedure, shortened: as §3
[13] = system: Candida albicans; assay: Antifungal activity against Candida albicans ATCC 32354 at 68.3 uM after 48 hrs by CLSI method; format: functional, organism-based; procedure, shortened: as §4
[14] = system: Candida albicans; assay: Antifungal activity against Candida albicans ATCC 60193 at 68.3 uM after 48 hrs by CLSI method; format: functional, organism-based; procedure, shortened: as §4
[15] = system: Candida albicans; assay: Antifungal activity against Candida albicans ATCC 60193 after 48 hrs by CLSI method; format: functional, organism-based; settings: ATCC 60193, 48 h; procedure, shortened: as §3
[16] = system: Trichophyton rubrum; assay: Antifungal activity against Trichophyton rubrum ATCC MYA-4438 by CLSI method; format: functional, organism-based; procedure, shortened: as §2
[17] = system: Candida tropicalis; assay: Antifungal activity against Candida tropicalis ATCC 750 at 68.3 uM after 48 hrs by CLSI method; format: functional, organism-based; procedure, shortened: as §1
[18] = system: Trichophyton mentagrophytes; assay: Antifungal activity against Trichophyton mentagrophytes ATCC MYA-4439 by CLSI method; format: functional, organism-based; procedure, shortened: as §2
[19] = system: Aspergillus niger; assay: Antifungal activity against Aspergillus niger ATCC 16404 after 48 h by CLSI method; settings: ATCC 16404, 48 h
[20] = system: Cryptococcus neoformans; assay: Antifungal activity against Cryptococcus neoformans ATCC 90113 after 72 hrs by CLSI method; format: functional, organism-based; settings: ATCC 90113, 72 h
Procedure, shortened: (§5)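 SD broth replaced RPMI because growth in RPMI was poor; other CLSI conditions were kept. Inoculum was 1.5 × 10³ CFU/ml from colonies on SD agar, checked by plating. Twofold serial dilutions (11 concentrations) in 20% DMSO-saline were tested in duplicate. OD530 was read before and after incubation at 35°C for 72 h. Percent growth gave IC50; the MIC is the lowest concentration with no detectable growth.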

[21] = system: Aspergillus flavus; assay: Antifungal activity against Aspergillus flavus ATCC 204304 after 48 h by CLSI method; settings: ATCC 204304, 48 h
[22] = system: Candida parapsilosis; assay: Antifungal activity against Candida parapsilosis ATCC 22019 at 68.3 uM after 48 hrs by CLSI method; format: functional, organism-based; procedure, shortened: as §1
[23] = system: Aspergillus fumigatus; assay: Antifungal activity against Aspergillus fumigatus ATCC 90906 at 68.3 uM after 48 hrs by CLSI method; format: functional, organism-based
[24] = system: Candida albicans; assay: Antifungal activity against Fluconazole resistant Candida albicans isolate 17 at 68.3 uM after 48 hrs by CLSI method; format: functional, organism-based
Procedure, shortened: (§6)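 Candida in CLSI broth microdilution. Saline colony suspension set to 1.5 × 10³ CFU/ml (final) in MOPS-buffered RPMI 1640, pH 7.0. Test agent given as twofold serial dilutions in 20% DMSO-saline, duplicate wells. 35°C for 48 h. Growth read as OD530 before and after incubation. Percent inhibition scored at the highest test concentration.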

[25] = system: Cryptococcus neoformans; assay: Antifungal activity against Cryptococcus neoformans ATCC 66031 after 72 hrs by CLSI method; format: functional, organism-based; settings: ATCC 66031, 72 h; procedure, shortened: as §5
[26] = system: Candida albicans; assay: Antifungal activity against Candida albicans ATCC 32354 after 48 hrs by CLSI method; format: functional, organism-based; settings: ATCC 32354, 48 h; procedure, shortened: as §3
[27] = system: Candida albicans; assay: Antifungal activity against Fluconazole resistant Candida albicans isolate 1 at 68.3 uM after 48 hrs by CLSI method; format: functional, organism-based; procedure, shortened: as §6
[28] = system: Candida albicans; assay: Antifungal activity against Candida albicans ATCC 90028 at 68.3 uM after 48 hrs by CLSI method; format: functional, organism-based; procedure, shortened: as §4
[29] = system: Candida albicans; assay: Antifungal activity against Candida albicans ATCC 90028 after 48 hrs by CLSI method; format: functional, organism-based; settings: ATCC 90028, 48 h; procedure, shortened: as §3
[30] = system: Candida albicans; assay: Antifungal activity against Fluconazole resistant Candida albicans clinical isolate 1 after 48 hrs by CLSI method; format: functional, organism-based; procedure, shortened: as §3
[31] = system: Candida albicans; assay: Antifungal activity against Candida albicans ATCC 200955 after 48 hrs by CLSI method; format: functional, organism-based; settings: ATCC 200955, 48 h; procedure, shortened: as §3
[32] = system: Trichophyton rubrum; assay: Antifungal activity against Trichophyton rubrum ATCC 10218 by CLSI method; format: functional, organism-based; procedure, shortened: as §2
[33] = system: Trichophyton rubrum; assay: Antifungal activity against Trichophyton rubrum ATCC MYA-4438 at 68.3 uM after 5 days by CLSI method; format: functional, organism-based
[34] = system: Nakaseomyces glabratus; assay: Antifungal activity against Candida glabrata ATCC 90030 at 68.3 uM after 48 hrs by CLSI method; format: functional, organism-based; procedure, shortened: as §4
[35] = system: Aspergillus fumigatus; assay: Antifungal activity against Aspergillus fumigatus ATCC 204305 after 48 h by CLSI method; settings: ATCC 204305, 48 h

`CN(C/C=C/C#CC(C)(C)C)Cc1cccc2ccccc12` [TERBINAFINE] was tested. Which IC50 [1] did it give?
The IC50 was 45400 nM.

What about the IC50 [2] of the same compound?
The IC50 was 400 nM.

And the MIC [2]?
The MIC was 42.9 µM (≈ 12.5 µg/mL).

And the IC50 [3]?
The IC50 was under 20 nM.

What about the MFC [3] of the same compound?
The MFC was 0.27 µM (≈ 0.0787 µg/mL).

And the MIC [3]?
The MIC was 0.05 µM (≈ 0.0146 µg/mL).

What about the IC50 [4] of the same compound?
Its IC50 is 13700 nM.

And the Activity [5]?
The Activity was “inactive”.

And the Activity [6]?
Its Activity is “inactive”.

What about the IC50 [7] of the same compound?
The IC50 was over 68300 nM.

What about the Activity [8] of the same compound?
Its Activity is “inactive”.

What about the Activity [9] of the same compound?
The Activity was “inactive”.

And the Activity [10]?
Its Activity is “inactive”.

And the IC50 [11]?
Its IC50 is 1000 nM.

What about the MIC [11] of the same compound?
Its MIC is 4.3 µM (≈ 1.25 µg/mL).

And the IC50 [12]?
The IC50 was over 68300 nM.

What about the Activity [13] of the same compound?
Its Activity is “inactive”.

And the Activity [14]?
The Activity was “inactive”.

And the IC50 [15]?
Its IC50 is 5300 nM.

And the IC50 [16]?
Its IC50 is 4200 nM.

What about the MIC [16] of the same compound?
Its MIC is 21.4 µM (≈ 6.24 µg/mL).

And the Activity [17]?
The Activity was “inactive”.

And the IC50 [18]?
The IC50 was under 20 nM.

What about the MFC [18] of the same compound?
Its MFC is 0.27 µM (≈ 0.0787 µg/mL).

What about the MIC [18] of the same compound?
The MIC was 0.17 µM (≈ 0.0495 µg/mL).

What about the IC50 [19] of the same compound?
Its IC50 is 700 nM.

What about the MIC [19] of the same compound?
The MIC was 2.1 µM (≈ 0.612 µg/mL).

What about the IC50 [20] of the same compound?
The IC50 was 500 nM.

And the MFC [20]?
The MFC was 1.1 µM (≈ 0.321 µg/mL).

And the MIC [20]?
Its MIC is 1.1 µM (≈ 0.321 µg/mL).

What about the IC50 [21] of the same compound?
The IC50 was 300 nM.

And the MFC [21]?
Its MFC is 8.6 µM (≈ 2.51 µg/mL).

What about the MIC [21] of the same compound?
Its MIC is 2.1 µM (≈ 0.612 µg/mL).

What about the Activity [22] of the same compound?
Its Activity is “inactive”.

What about the Activity [23] of the same compound?
The Activity was “inactive”.

What about the Activity [24] of the same compound?
Its Activity is “inactive”.

What about the IC50 [25] of the same compound?
Its IC50 is 400 nM.

What about the MFC [25] of the same compound?
Its MFC is 8.6 µM (≈ 2.51 µg/mL).

What about the MIC [25] of the same compound?
Its MIC is 4.3 µM (≈ 1.25 µg/mL).

What about the IC50 [26] of the same compound?
Its IC50 is 2600 nM.

What about the Activity [27] of the same compound?
Its Activity is “inactive”.

And the Activity [28]?
The Activity was “inactive”.

And the IC50 [29]?
The IC50 was 10800 nM.

And the IC50 [30]?
Its IC50 is 11200 nM.

What about the IC50 [31] of the same compound?
Its IC50 is 3100 nM.

And the MIC [31]?
The MIC was 51.5 µM (≈ 15 µg/mL).

And the IC50 [32]?
The IC50 was under 20 nM.

What about the MFC [32] of the same compound?
The MFC was 0.13 µM (≈ 0.0379 µg/mL).

And the MIC [32]?
Its MIC is 0.1 µM (≈ 0.0291 µg/mL).

What about the Activity [33] of the same compound?
The Activity was “inactive”.

What about the Activity [34] of the same compound?
Its Activity is “inactive”.

And the IC50 [35]?
Its IC50 is 1100 nM.

And the MIC [35]?
The MIC was 4.3 µM (≈ 1.25 µg/mL).
